Experimental data taken from ChEMBL document CHEMBL4680221, “Discovery of pyrazole derivatives as cellular active inhibitors of histone lysine specific demethylase 5B (KDM5B/JARID1B)” (Eur J Med Chem, 2020).
Activity calls are given as the source filed them. No cut-off for these calls is given here.

How the values were obtained:
[1] = target: T1, Lysine-specific demethylase 5B (Homo sapiens, UniProt Q9UGL1); assay: Inhibition of recombinant human N-terminal FLAG-tagged KDM5B expressed in Sf9 insect cells at 10 uM using biotin-H3K4me as substrate by ALPHA relative to control
In short: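 ALPHA demethylase assay. Recombinant KDM5B (4 nM) was preincubated with compound, then biotin-H3K4me3 peptide (64 nM) was added. Buffer: 10 μM α-KG, 100 μM ascorbate, 50 μM (NH4)2Fe(SO4)2, 50 mM HEPES pH 7.5, 0.01% Tween 20, 0.1% BSA. Read-out used streptavidin donor and H3K4me1-2 antibody acceptor beads. Data were normalized to blank control and IC50 fitted.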

[2] = target: T2, Lysine-specific demethylase 4A (Homo sapiens) (UniProt O75164); assay: Inhibition of KDM4A (unknown origin) at 0.25 uM relative to control
T2 sequence (whole entry): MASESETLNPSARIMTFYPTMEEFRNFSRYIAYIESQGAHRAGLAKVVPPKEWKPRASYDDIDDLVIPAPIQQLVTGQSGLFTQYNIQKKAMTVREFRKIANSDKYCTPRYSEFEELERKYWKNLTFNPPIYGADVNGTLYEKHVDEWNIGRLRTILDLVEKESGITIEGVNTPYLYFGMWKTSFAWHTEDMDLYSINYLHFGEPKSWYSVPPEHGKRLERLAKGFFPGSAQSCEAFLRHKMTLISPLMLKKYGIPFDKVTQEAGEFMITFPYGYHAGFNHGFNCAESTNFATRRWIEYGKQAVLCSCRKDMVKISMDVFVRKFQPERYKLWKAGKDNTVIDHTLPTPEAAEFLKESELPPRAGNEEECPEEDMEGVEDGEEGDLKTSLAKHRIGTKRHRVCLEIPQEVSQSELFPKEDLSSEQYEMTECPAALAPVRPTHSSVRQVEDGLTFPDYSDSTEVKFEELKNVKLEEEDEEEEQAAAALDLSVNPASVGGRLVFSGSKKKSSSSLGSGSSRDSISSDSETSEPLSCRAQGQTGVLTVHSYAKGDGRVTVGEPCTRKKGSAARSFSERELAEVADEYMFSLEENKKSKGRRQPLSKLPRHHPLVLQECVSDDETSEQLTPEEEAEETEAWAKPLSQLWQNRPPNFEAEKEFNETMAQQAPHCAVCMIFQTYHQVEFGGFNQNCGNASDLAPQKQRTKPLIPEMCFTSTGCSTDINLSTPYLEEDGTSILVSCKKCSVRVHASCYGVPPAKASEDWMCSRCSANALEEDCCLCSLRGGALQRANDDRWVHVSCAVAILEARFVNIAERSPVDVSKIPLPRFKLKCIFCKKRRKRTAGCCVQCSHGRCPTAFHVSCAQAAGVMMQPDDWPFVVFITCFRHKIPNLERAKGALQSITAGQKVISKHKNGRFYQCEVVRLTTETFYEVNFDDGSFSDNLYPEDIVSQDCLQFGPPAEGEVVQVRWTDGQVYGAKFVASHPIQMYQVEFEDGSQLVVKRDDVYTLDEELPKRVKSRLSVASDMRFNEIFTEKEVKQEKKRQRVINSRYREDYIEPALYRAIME

[3] = target: T2, Lysine-specific demethylase 4A (Homo sapiens); assay: Inhibition of KDM4A (unknown origin) at 1 uM relative to control
[4] = target: T3, Lysine-specific demethylase 4C (Homo sapiens) (UniProt Q9H3R0); assay: Inhibition of KDM4C (unknown origin) at 1 uM relative to control
T3 sequence (whole entry): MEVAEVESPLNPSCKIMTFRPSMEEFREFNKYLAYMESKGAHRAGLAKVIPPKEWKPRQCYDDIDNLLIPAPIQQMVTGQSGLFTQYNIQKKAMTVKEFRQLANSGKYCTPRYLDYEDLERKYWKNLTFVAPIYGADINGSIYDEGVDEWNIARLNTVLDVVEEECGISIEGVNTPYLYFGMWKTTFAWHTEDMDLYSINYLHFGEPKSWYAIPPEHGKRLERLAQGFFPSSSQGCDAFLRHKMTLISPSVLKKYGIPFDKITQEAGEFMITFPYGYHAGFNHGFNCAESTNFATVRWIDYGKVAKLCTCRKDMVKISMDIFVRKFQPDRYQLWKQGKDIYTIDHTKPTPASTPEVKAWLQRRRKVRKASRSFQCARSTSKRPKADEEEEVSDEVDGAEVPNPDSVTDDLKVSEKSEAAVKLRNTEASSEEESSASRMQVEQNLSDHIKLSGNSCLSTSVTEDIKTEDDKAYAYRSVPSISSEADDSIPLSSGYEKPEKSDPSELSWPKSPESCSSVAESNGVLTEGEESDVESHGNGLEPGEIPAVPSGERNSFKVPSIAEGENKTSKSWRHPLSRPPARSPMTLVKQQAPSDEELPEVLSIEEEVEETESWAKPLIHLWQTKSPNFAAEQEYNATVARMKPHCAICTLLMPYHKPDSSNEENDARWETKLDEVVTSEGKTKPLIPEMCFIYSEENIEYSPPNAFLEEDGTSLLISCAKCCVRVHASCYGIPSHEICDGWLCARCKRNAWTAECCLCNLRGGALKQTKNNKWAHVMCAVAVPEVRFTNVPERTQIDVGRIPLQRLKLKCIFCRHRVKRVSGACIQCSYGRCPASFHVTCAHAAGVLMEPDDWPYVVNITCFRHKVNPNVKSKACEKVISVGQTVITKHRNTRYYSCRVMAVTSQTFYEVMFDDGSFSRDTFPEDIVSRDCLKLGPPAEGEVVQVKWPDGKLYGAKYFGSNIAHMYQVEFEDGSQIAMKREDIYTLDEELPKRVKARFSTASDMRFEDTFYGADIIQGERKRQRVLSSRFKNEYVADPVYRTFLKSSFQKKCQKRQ

[5] = target: Lysine-specific demethylase 5C (Homo sapiens, UniProt P41229); assay: Inhibition of KDM5C (unknown origin) at 0.25 uM relative to control
[6] = target: T4, Lysine-specific demethylase 4C (Homo sapiens, UniProt Q9H3R0); assay: Inhibition of KDM4C (unknown origin)
T4 sequence (Q9H3R0 whole entry): T3 sequence (whole entry)

MKN-45 = assay: Inhibition of KDM6 in human MKN-45 cells assessed as increase in H3K27me2 accumulation at 0.5 to 20 uM measured after 5 days by Western blot analysis; type: cell-based; conditions: dose 0.5-20 µM, time 5.0 day
In short: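 MKN45 cells were treated for 5 days and lysed in RIPA buffer. About 30 µg protein was run on 10% SDS-PAGE and transferred to 0.2 µm nitrocellulose, then blocked with 5% milk in PBS for 2 h. Blots were probed for histone methylation marks with histone 3 as loading control and detected by ECL.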

[7] = target: T1, Lysine-specific demethylase 5B; assay: Inhibition of KDM5B in human MKN-45 cells assessed as increase in H3K4me3 accumulation measured after 5 days by Hoechst 33342 staining based immunofluorescence assay; type: cell-based; conditions: time 5.0 day
In short: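 MKN45 cells were seeded and left 24 h, then treated for 5 days. Cells were fixed in 4% paraformaldehyde, permeabilised with 0.1% Triton X-100 for 20 min and blocked with 5% BSA for 1 h. H3K4me2 or H3K4me3 primary antibody was applied at 4°C overnight, followed by Alexa Fluor 488 secondary and Hoechst 33342 (5 µg/mL) nuclear stain. Signal was quantified by high content imaging; three independent experiments.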

T1 sequence (Q9UGL1 whole entry): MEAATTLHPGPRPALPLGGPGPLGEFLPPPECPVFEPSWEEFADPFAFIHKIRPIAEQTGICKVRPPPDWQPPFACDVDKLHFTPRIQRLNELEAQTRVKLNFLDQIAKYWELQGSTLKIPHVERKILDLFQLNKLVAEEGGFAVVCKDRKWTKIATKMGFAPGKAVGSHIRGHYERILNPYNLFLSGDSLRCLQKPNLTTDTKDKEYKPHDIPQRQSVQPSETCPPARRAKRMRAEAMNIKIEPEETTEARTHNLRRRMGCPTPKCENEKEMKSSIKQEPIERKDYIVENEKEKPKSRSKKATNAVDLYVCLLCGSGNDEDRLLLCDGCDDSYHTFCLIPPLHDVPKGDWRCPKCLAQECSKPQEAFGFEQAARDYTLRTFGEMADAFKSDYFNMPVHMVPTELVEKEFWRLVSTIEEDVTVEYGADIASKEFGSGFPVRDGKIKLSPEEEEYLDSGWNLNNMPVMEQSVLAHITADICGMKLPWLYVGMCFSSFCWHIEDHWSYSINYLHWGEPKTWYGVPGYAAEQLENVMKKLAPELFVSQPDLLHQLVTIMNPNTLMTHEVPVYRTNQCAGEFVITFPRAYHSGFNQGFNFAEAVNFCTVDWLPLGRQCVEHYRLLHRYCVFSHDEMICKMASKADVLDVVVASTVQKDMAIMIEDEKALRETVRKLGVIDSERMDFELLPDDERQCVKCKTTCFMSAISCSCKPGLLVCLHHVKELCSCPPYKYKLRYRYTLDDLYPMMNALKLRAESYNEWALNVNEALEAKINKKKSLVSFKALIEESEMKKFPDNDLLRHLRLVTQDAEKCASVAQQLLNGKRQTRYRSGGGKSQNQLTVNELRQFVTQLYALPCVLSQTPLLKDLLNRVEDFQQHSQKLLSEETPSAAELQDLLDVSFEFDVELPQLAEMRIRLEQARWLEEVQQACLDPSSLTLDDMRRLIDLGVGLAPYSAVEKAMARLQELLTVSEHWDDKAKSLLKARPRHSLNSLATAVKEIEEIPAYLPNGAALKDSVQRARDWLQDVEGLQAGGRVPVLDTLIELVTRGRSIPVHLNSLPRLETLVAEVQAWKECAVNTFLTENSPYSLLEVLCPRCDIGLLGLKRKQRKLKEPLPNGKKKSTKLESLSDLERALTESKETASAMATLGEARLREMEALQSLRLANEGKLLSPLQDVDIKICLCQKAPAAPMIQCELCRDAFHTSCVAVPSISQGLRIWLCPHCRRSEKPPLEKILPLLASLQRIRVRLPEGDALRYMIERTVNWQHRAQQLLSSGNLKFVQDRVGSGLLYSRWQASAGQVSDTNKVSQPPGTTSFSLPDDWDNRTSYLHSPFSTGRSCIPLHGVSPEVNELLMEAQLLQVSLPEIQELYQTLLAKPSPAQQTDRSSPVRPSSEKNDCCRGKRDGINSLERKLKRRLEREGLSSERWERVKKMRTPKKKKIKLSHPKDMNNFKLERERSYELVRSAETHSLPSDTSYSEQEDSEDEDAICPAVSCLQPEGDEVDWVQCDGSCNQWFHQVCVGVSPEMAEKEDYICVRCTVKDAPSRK
Chain of Lysine-specific demethylase 5C (P41229 whole entry): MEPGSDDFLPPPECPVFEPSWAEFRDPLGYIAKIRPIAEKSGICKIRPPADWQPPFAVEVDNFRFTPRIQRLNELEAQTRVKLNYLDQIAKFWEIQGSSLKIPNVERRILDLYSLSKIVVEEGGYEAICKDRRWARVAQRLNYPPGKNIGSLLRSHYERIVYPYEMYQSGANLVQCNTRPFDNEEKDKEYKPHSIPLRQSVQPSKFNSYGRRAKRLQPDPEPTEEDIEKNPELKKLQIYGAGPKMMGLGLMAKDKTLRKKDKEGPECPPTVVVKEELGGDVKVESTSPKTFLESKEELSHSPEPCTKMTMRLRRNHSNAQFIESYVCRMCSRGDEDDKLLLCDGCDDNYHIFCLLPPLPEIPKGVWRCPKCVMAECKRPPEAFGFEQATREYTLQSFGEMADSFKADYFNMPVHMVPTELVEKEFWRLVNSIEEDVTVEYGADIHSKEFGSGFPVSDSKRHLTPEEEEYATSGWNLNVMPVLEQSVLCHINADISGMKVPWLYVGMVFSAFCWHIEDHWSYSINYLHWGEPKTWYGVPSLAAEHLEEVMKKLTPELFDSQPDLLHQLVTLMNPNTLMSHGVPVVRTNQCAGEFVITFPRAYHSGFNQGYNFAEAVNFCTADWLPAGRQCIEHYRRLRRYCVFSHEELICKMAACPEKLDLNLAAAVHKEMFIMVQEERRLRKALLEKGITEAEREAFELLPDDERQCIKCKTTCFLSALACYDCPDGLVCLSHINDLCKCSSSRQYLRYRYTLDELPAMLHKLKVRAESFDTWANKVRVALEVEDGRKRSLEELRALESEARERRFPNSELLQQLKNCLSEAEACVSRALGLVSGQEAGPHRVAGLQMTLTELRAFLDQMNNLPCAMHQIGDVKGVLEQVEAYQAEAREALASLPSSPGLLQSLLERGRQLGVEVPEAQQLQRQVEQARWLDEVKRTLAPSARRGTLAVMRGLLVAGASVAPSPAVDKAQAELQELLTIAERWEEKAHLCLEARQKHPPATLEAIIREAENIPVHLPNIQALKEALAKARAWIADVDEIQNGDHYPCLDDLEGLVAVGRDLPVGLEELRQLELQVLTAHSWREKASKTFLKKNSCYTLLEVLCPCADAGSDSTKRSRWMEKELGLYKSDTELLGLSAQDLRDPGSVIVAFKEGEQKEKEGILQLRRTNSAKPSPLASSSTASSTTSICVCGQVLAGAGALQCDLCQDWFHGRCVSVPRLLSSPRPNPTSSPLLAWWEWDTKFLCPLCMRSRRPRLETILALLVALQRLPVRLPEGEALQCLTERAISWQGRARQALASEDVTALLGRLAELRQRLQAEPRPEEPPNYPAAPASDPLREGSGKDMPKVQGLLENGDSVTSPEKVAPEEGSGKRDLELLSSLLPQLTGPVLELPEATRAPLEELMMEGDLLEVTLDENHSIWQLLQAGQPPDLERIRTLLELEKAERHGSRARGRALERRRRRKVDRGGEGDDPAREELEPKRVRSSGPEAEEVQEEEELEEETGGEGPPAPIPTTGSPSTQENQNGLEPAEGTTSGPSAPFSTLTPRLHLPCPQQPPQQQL

inhibition [1]: 95.8% | inhibition [2]: 29.4% | inhibition [3]: 56.2% | inhibition [4]: 50.1% | inhibition [5]: 62.1% | IC50 [6]: 1110 nM | inhibition [7]: Dose-dependent effect
Structure (SMILES): COc1ccc(-n2cc(C(=O)NCC(C)(C)N3CCOCC3)c(-c3ccccc3)n2)cc1
inhibition (MKN-45): inactive
